Results published in ChEMBL document CHEMBL1144710, “epigenetic multiple ligands: mixed histone/protein methyltransferase, acetyltransferase, and class III deacetylase (sirtuin) inhibitors” (J Med Chem, 2008).
Active and inactive are the calls of the source. Unless noted, no cut-off for these calls is given here.

Key:
[1] = biological target: RmtA (Emericella nidulans) (UniProt Q5VLE3); assay: Inhibition of Aspergillus nidulans RmtA at 91.8 uM
Method in brief: (§1)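 Enzyme was GST-RmtA fusion expressed in E. coli BL21 and glutathione-affinity purified (500 ng), preincubated with compound for 15 min at room temperature. Then 20 µg chicken erythrocyte core histones and 0.55 µCi [3H]AdoMet were added, 30 min at 30 °C. Stopped with 25% TCA, filtered, counted by liquid scintillation.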

U-937 [2] = assay: Inhibition of histone H4R3 methylation in human U937 cells at 50 uM after 24 hrs; format: functional, cell-based
Method in brief: (§2)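 U937 cells treated at 50 µM for 24 h. Histones extracted with Triton buffer, then 0.2 M HCl overnight at 4 °C. 3–10 µg run on 15% SDS-PAGE and immunoblotted with anti-monomethyl-H3K4, monomethyl-H4R3 or dimethyl-H3R17 (1:500, overnight 4 °C), ECL detection. Loading controls: total H4 (H3K4), Ponceau Red (Arg marks).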

U-937 [3] = assay: Inhibition of histone H3R17 methylation in human U937 cells at 50 uM after 24 hrs; format: functional, cell-based; method in brief: as §2
[4] = biological target: RmtA (Emericella nidulans) (UniProt Q5VLE3); assay: Inhibition of Aspergillus nidulans RmtA at 89.4 uM
[5] = biological target: Protein arginine N-methyltransferase 1 (Homo sapiens) (UniProt Q99873); assay: Inhibition of human recombinant PRMT1 assessed as nuclear ribonucleoprotein Npl3p methylation at 100 uM
Sequence of Protein arginine N-methyltransferase 1 (Homo sapiens) (Q99873 whole entry, looked up): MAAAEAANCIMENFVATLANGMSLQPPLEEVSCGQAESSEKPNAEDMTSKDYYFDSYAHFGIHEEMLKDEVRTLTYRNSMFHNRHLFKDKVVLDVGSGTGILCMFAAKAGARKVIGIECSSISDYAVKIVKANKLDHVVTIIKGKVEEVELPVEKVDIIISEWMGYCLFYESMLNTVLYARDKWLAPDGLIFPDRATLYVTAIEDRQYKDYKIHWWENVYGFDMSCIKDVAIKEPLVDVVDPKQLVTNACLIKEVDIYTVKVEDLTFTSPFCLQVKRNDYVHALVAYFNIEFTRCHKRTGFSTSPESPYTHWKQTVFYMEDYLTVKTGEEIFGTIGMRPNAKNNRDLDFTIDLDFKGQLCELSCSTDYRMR
Method in brief: (§3)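 Recombinant enzymes (0.2 µg) with substrate (0.5 µg: Npl3p for PRMT1, PABP1 for CARM1, histone H3 for SET7), 0.5 µM [3H]AdoMet and 100 µM compound in PBS pH 7.4 with 3.3% v/v DMSO, 90 min at 30 °C. Products separated by 10% SDS-PAGE, transferred to PVDF, detected by fluorography on film overnight.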

[6] = biological target: T1, Histone-arginine methyltransferase CARM1 (Homo sapiens) (UniProt Q86X55); assay: Inhibition of human recombinant CARM1 assessed as poly(A) binding protein 1 methylation at 100 uM; method in brief: as §3
T1 sequence (whole entry): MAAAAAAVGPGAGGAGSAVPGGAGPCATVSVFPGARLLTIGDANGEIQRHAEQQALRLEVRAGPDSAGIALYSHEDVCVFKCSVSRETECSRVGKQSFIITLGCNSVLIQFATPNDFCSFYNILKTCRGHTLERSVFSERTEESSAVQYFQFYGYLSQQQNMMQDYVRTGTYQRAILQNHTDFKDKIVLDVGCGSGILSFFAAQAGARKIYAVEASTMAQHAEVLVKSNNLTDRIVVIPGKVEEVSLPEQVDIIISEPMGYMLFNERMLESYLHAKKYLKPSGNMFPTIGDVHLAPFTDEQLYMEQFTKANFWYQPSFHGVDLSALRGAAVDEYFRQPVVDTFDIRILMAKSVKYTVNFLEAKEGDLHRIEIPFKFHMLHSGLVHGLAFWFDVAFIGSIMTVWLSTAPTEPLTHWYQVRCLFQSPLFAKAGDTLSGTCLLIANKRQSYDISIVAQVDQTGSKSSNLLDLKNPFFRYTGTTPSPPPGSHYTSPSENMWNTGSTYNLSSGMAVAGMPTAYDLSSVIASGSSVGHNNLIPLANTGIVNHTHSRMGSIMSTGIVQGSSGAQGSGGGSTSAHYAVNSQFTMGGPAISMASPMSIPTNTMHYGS

[7] = biological target: T2, Histone-lysine N-methyltransferase SETD7 (Homo sapiens) (UniProt Q8WTS6); assay: Inhibition of human recombinant SET7 assessed as histone H3 protein methylation at 100 uM; method in brief: as §3
T2 sequence (whole entry): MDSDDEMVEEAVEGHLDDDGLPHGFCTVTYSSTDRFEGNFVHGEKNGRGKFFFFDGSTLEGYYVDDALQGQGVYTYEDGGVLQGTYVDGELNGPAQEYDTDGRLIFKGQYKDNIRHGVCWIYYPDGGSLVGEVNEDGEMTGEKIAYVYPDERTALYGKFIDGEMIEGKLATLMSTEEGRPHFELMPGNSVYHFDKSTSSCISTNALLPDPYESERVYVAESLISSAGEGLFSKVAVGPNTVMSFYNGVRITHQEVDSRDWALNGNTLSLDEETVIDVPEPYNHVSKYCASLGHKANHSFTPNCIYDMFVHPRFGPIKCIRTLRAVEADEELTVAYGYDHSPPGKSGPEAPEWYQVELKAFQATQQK

U-937 [8] = assay: Inhibition of histone H3K4 methylation in human U937 cells at 50 uM after 24 hrs; format: functional, cell-based; method in brief: as §2
[9] = biological target: RmtA (Emericella nidulans) (UniProt Q5VLE3); assay: Inhibition of Aspergillus nidulans RmtA at 84.6 uM; method in brief: as §1
[10] = biological target: RmtA (Emericella nidulans) (UniProt Q5VLE3); assay: Inhibition of Aspergillus nidulans RmtA at 77 uM
[11] = biological target: RmtA (Emericella nidulans) (UniProt Q5VLE3); assay: Inhibition of Aspergillus nidulans RmtA at 88.5 uM; method in brief: as §1
[12] = biological target: RmtA (Emericella nidulans) (UniProt Q5VLE3); assay: Inhibition of Aspergillus nidulans RmtA at 70.4 uM; method in brief: as §1

Sequence of RmtA (Emericella nidulans) (Q5VLE3 as listed by the source): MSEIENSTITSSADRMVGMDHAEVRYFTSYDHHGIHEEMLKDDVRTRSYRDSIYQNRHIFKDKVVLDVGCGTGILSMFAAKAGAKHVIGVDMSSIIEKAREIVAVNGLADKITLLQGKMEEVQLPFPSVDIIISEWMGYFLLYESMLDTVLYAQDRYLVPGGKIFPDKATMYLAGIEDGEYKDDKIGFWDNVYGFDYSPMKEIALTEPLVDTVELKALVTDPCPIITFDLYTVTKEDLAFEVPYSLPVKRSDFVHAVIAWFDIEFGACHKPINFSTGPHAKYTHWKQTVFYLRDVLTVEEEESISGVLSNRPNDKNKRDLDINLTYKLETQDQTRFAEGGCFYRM

SMILES | inhibition [1] | Activity (U-937 [2]) | Activity (U-937 [3]) | inhibition [4] | Activity [5] | Activity [6] | Activity [7] | Activity (U-937 [8]) | inhibition [9] | inhibition [10] | inhibition [11] | inhibition [12]
CC(C)(C(=O)/C=C/c1ccc(O)c(Br)c1)C(=O)/C=C/c1ccc(O)c(Br)c1 | 0% | Active | Active |  |  |  |  |  |  |  |  | 
O=C1/C(=C/c2ccc(O)c(Br)c2)CCCC/C1=C\c1ccc(O)c(Br)c1 |  | Active | Active | 0% | inactive | Active | inactive | Active |  |  |  | 
CN1C2CCC1/C(=C\c1ccc(O)c(Br)c1)C(=O)/C2=C/c1ccc(O)c(Br)c1 |  | Active | Active |  |  |  |  | Active | 0% |  |  | 
O=C1/C(=C/c2ccc(O)c(Br)c2)CN(Cc2ccccc2)C/C1=C\c1ccc(O)c(Br)c1 |  | Active | Active |  | inactive | Active | inactive | Active |  | 0% |  | 
O=C1/C(=C/c2ccc(O)c(Br)c2)CSC/C1=C\c1ccc(O)c(Br)c1 |  | Active | Active |  | inactive | Active | inactive | Active |  |  | 0% | 
O=C(Nc1cc(Br)c(O)c(Br)c1)c1ccc(C(=O)Nc2cc(Br)c(O)c(Br)c2)cc1 |  | Active | Active |  |  |  |  |  |  |  |  | 0%
